Legend:
SH-SY5Y cells = assay: Intracellular calcium / calcium influx in SH-SY5Y cells; assay type: cell-based, human; details: for inhibition of prorenin-induced calcium influx: 1 μmol/L inhibitor
PRR = details: cited from earlier work
hypertensive RA mice [1] = details: systemic enalapril; cited from earlier work
[2] = system: DOCA-salt hypertensive mice; assay type: in vivo, mouse; details: losartan 3 mmol/L, 10-minute icv infusion, n=5
How it was run: (§1)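 Test compound, scrambled peptide (1 mmol/L, control) or losartan was infused intracerebroventricularly over 10 minutes into hypertensive mice. BP was traced in real time before, during and after the infusion. The read-out was change in mean arterial pressure (ΔMAP).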

[3] = system: prorenin-induced hypertension, C57Bl/6J mice; details: cited from earlier work
[4] = system: ERK-1/2 phosphorylation, Neuro-2A cells; assay: ERK-1/2 phosphorylation in Neuro-2A cells; assay type: cell-based, mouse
How it was run: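 Neuro-2A cells were kept in serum-free medium overnight, then pretreated with losartan 10 μmol/L for 30 minutes. They were then exposed for 15 minutes to prorenin (4 nmol/L), HRP (1 μmol/L) or test peptide (1 μmol/L). Total and phosphorylated ERK-1/2 were measured by Western blot. PRR knockdown cells were transfected with AAV-PRR-shRNA for 3 days.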

normotensive SHAM mice = assay: Acute intracerebroventricular infusion, BP in normotensive SHAM mice; assay type: in vivo, mouse; details: icv PRO20 1 mmol/L or losartan 3 mmol/L, n=4
hypertensive RA mice [5] = assay: Acute intracerebroventricular infusion, BP in renin-angiotensinogen; assay type: in vivo, mouse; details: losartan 3 mmol/L, 10-minute icv infusion, n=4
How it was run: as §1

[6] = system: DOCA-salt hypertension, mice; details: icv infusion of losartan; cited from earlier work
[7] = system: diabetic hypertensive rats; details: cited from earlier work
ERK-1/2 = details: cited from earlier work
[8] = system: spontaneously hypertensive rats; details: cited from earlier work
diabetic nephropathy = details: cited from earlier work
prorenin = details: cited from earlier work
[9] = target: (pro)renin receptor (PRR), mouse brain (Mus musculus, UniProt Q9CYN9); assay: PRO20-FITC fluorescence binding to mouse brain sections; details: PRO20-FITC 5 nmol/L, unlabeled mouse prorenin 1 μmol/L, mouse PVN
How it was run: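 Mouse PVN sections were incubated with FITC-labelled test peptide, 5 nmol/L with or without unlabelled mouse prorenin 1 μmol/L. For a concentration series (1, 2, 5, 10, 20 nmol/L), n=5–6 per concentration. PVN from neuron-specific PRR-knockout mice was also examined. Nuclei were stained with DAPI. Relative fluorescence units were total fluorescence density minus background per image.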

[10] = system: prorenin-induced hypertension, C57Bl/6J mice; assay: Pressor response to acute intracerebroventricular infusion of mouse prorenin; assay type: in vivo; details: mouse prorenin 2.4 μmol/L + scrambled peptide 100 μmol/L, 3 μL/min for 10 minutes, icv
[11] = target: (pro)renin receptor (PRR), human brain (Homo sapiens, UniProt O75787); assay: PRO20-FITC fluorescence binding to human brain sections; details: PRO20-FITC 1 nmol/L, unlabeled human prorenin 1 μmol/L, human PVN
How it was run: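 Human PVN sections were incubated with FITC-labelled test peptide, 1 nmol/L with or without unlabelled human prorenin 1 μmol/L. For a concentration series (0.2, 0.5, 1, 2, 5 nmol/L), n=5–6 per concentration. Nuclei were stained with DAPI. Relative fluorescence units were total fluorescence density minus background in each image.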

[12] = system: plasminogen-activator inhibitor 1 release; details: prorenin 4 nmol/L; cited from earlier work
[13] = human prorenin 4 nmol/L, n=7–11/group

Chain of (pro)renin receptor (PRR), mouse brain (Q9CYN9 18-350): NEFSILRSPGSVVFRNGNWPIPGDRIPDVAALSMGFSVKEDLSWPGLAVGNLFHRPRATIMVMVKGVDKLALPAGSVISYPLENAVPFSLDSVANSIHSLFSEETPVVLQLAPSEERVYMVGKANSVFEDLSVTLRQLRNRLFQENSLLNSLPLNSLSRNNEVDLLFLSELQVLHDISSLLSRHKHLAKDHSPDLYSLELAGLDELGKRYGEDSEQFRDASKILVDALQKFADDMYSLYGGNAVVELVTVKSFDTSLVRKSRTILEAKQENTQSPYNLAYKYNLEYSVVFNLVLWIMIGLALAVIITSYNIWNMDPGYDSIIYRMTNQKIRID
Chain of (pro)renin receptor (PRR), human brain (O75787 17-350): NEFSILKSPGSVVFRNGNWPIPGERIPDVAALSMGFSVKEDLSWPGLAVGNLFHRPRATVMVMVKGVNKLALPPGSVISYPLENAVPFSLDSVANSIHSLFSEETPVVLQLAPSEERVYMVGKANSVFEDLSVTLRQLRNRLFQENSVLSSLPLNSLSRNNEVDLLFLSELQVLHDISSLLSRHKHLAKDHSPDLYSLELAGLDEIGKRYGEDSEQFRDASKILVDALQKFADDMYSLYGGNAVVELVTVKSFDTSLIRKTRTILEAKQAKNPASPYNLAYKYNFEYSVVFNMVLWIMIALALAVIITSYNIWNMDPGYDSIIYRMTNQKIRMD

C[C@H](CS)C(=O)N1CCC[C@H]1C(=O)O [captopril]
inhibition of prorenin-induced calcium influx (SH-SY5Y cells; [13]): completely blocked

COCCCOc1cc(C[C@@H](C[C@H](N)[C@@H](O)C[C@H](C(=O)NCC(C)(C)C(N)=O)C(C)C)C(C)C)ccc1OC [aliskiren]
effect on renin or prorenin binding to the PRR (PRR): does not alter renin or prorenin binding to the PRR

CCOC(=O)[C@H](CCc1ccccc1)N[C@@H](C)C(=O)N1CCC[C@H]1C(=O)O [enalapril]
effect on BP in RA mice, systemic (hypertensive RA mice [1]): did not normalize BP

CCCCc1nc(Cl)c(CO)n1Cc1ccc(-c2ccccc2-c2nn[nH]n2)cc1 [losartan]
effect on mean arterial BP (MAP) [2]: reduced mean arterial BP
effect on prorenin-induced hypertension ([3]; icv infusion of losartan): abolishes prorenin-induced hypertension
inhibition of prorenin-induced ERK-1/2 phosphorylation ([4]; losartan, prorenin): partially blocked
effect on MAP in normotensive mice (normotensive SHAM mice): did not alter MAP
effect on mean arterial BP (MAP) (hypertensive RA mice [5]): reduced mean arterial BP
inhibition of prorenin-induced calcium influx (SH-SY5Y cells; [13]): completely blocked
inhibition of Ang II-induced intracellular calcium increase (SH-SY5Y cells; losartan 1 μmol/L vs Ang II 10 nmol/L, n=7–11/group): blocked
effect on development of DOCA-salt hypertension [6]: totally prevents the development of DOCA-salt hypertension

Ang II: major bioactive peptide of the RAS
intracellular calcium in SH-SY5Y cells (SH-SY5Y cells; Ang II 10 nmol/L, Fluo-4-AM, n=7–11/group): increased intracellular calcium levels

RILLKKMPSV [HRP]
inhibition of binding of prorenin to the PRR (PRR): no direct inhibitory effect on the binding of prorenin to the PRR
effect on beneficial effects of aliskiren on vascular dysfunction [7]: counteracts the beneficial effects of aliskiren
phosphorylated ERK-1/2 levels, peptide alone ([4]; PRO20 or HRP alone, 1 μmol/L, 15 minutes, losartan 10 μmol/L): unaffected
ERK-1/2 phosphorylation in the retina (ERK-1/2): increases phosphorylation of extracellular signal–regulated protein kinase 1 and 2
effect on cardiac fibrosis [8]: attenuates the development of cardiac fibrosis
effect on diabetic nephropathy in rats (diabetic nephropathy; development): prevent the development of diabetic nephropathy in rats without affecting hyperglycemia
effect on established diabetic nephropathy in rats (diabetic nephropathy; established): induce regression of established diabetic nephropathy
conformational change and nonproteolytic activation of prorenin on binding to PRR (prorenin): inhibits the conformational change and nonproteolytic activation of prorenin

Nc1ncnc2c1ncn2[C@@H]1O[C@H](COP(=O)(O)OP(=O)(O)OP(=O)(O)O)[C@@H](O)[C@H]1O [ATP]
intracellular calcium in SH-SY5Y cells (SH-SY5Y cells; ATP 1 μmol/L, Fluo-4-AM, n=7–11/group): increased intracellular calcium

B1: mouse prorenin: unlabeled mouse prorenin (protein, UniProt P06281 22-402, looked up)
pro-form: LPTRTATFERIPLKKMPSVREILEERGVDMTRLSAEWGVFTKRPSLTNLTSPVVLTNYLNTQYYGEIGIGTPPQTFKVIFDTGSANLWVPSTKCSRLYLACGIHSLYESSDSSSYMENGSDFTIHYGSGRVKGFLSQDSVTVGGITVTQTFGEVTELPLIPFMLAKFDGVLGMGFPAQAVGGVTPVFDHILSQGVLKEEVFSVYYNRGSHLLGGEVVLGGSDPQHYQGNFHYVSISKTDSWQITMKGVSVGSSTLLCEEGCAVVVDTGSSFISAPTSSLKLIMQALGAKEKRIEEYVVNCSQVPTLPDISFDLGGRAYTLSSTDYVLQYPNRRDKLCTLALHAMDIPPPTGPVWVLGATFIRKFYTEFDRHNNRIGFALAR
modifications: pro-form
BP in conscious wild-type mice ([3]; icv mouse prorenin 2.4 μmol/L, conscious wild-type C57Bl/6J mice): increases BP
inhibition of PRO20-FITC binding by unlabeled prorenin [9]: completely blocked
BP during intracerebroventricular infusion of prorenin [10]: induced a rapid increase in BP

B2: human prorenin: unlabeled human prorenin (protein, UniProt P00797 24-406, looked up)
pro-form: LPTDTTTFKRIFLKRMPSIRESLKERGVDMARLGPEWSQPMKRLTLGNTTSSVILTNYMDTQYYGEIGIGTPPQTFKVVFDTGSSNVWVPSSKCSRLYTACVYHKLFDASDSSSYKHNGTELTLRYSTGTVSGFLSQDIITVGGITVTQMFGEVTEMPALPFMLAEFDGVVGMGFIEQAIGRVTPIFDNIISQGVLKEDVFSFYYNRDSENSQSLGGQIVLGGSDPQHYEGNFHYINLIKTGVWQIQMKGVSVGSSTLLCEDGCLALVDTGASYISGSTSSIEKLMEALGAKKRLFDYVVKCNEGPTLPDISFHLGGKEYTLTSADYVFQESYSSKKLCTLAIHAMDIPPPTGPTWALGATFIRKFYTEFDRRNNRIGFALAR
modifications: pro-form
inhibition of PRO20-FITC binding by unlabeled prorenin [11]: eliminated PRO20-FITC binding
intracellular calcium in SH-SY5Y cells (SH-SY5Y cells; [13]): increased neuronal intracellular calcium
calcium influx induced relative to Ang II (SH-SY5Y cells; human prorenin vs Ang II, SH-SY5Y cells): to a degree similar to that of Ang II

B3: prorenin: prorenin; species not stated at the place (protein, UniProt P00797 24-406, looked up)
pro-form: LPTDTTTFKRIFLKRMPSIRESLKERGVDMARLGPEWSQPMKRLTLGNTTSSVILTNYMDTQYYGEIGIGTPPQTFKVVFDTGSSNVWVPSSKCSRLYTACVYHKLFDASDSSSYKHNGTELTLRYSTGTVSGFLSQDIITVGGITVTQMFGEVTEMPALPFMLAEFDGVVGMGFIEQAIGRVTPIFDNIISQGVLKEDVFSFYYNRDSENSQSLGGQIVLGGSDPQHYEGNFHYINLIKTGVWQIQMKGVSVGSSTLLCEDGCLALVDTGASYISGSTSSIEKLMEALGAKKRLFDYVVKCNEGPTLPDISFHLGGKEYTLTSADYVFQESYSSKKLCTLAIHAMDIPPPTGPTWALGATFIRKFYTEFDRRNNRIGFALAR
modifications: pro-form
ERK-1/2 phosphorylation ([4]; prorenin alone, serum-free medium): markedly increased ERK-1/2 phosphorylation
Ang II-dependent plasminogen-activator inhibitor 1 release [12]: increased Ang II–dependent plasminogen-activator inhibitor 1 release

Reference: article PMC4902274 (Hypertension, 2014)
